Results taken from ChEMBL document CHEMBL2396573, “Synthesis and evaluation of 8-amino-[1,2,4]triazolo[4,3-a]pyridin-3(2H)-one derivatives as glycogen synthase kinase-3 (GSK-3) inhibitors” (Bioorg Med Chem Lett, 2013).

Key:
[1] = Inhibition of GSK3 in rat […] cells assessed as reduction in glucose production after overnight incubation by fluorescence assay; assay type: cell-based
Procedure, shortened: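 Rat hepatoma H4IIE cells grown in DMEM + 10% FBS, 2 mM L-glutamine and penicillin–streptomycin at 37 °C, 5% CO2, and passaged at 75% confluence. Plated at 100,000 cells/well, attached ~3 h, then PBS-washed and held overnight in glucose- and serum-free DMEM with 20 mM lactate and 2 mM pyruvate. Compounds, diluted in this medium, added overnight. Glucose in medium read with Amplex Red/glucose oxidase (30 min, dark; ex 560/em 615 nm); mean of triplicates.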

[2] = target: Glycogen synthase kinase-3 (Homo sapiens, UniProt P49840+P49841); assay: Inhibition of recombinant human GSK3 using YRRAAVPPSPSLSRHSSPHQ(pS)EDEEE as substrate preincubated for 10 mins followed by [33P-gamma]-ATP addition measured after 30 mins by liquid scintillation counting analysis; assay type: protein assay
Procedure, shortened: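 Reaction started with 1 µM ATP […] 33P-γ-ATP, run 30 min at 30 °C, and stopped with 3% phosphoric acid. Product captured on P81 paper and read by scintillation counting. IC50 is the mean of triplicates.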

[3] = target: Casein kinase II (Homo sapiens) (UniProt P67870+P68400+P19784); assay: Inhibition of human CK2 at 10 uM relative to control; assay type: protein-complex assay
Homo sapiens = species: Homo sapiens; assay: Inhibition of human PKA at 10 uM relative to control
[4] = Elimination half life in rat at 3 mg/kg, iv by LC/MS/MS analysis; assay type: ADME, organism-based; design: dose 3 mg/kg, route intravenous; conditions: in vivo, read-out: beta t1/2 (converted)
Procedure, shortened: (§1)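 Rat PK, n = 3 animals; iv dose 3 mg/kg, oral dose 5 mg/kg. Plasma levels quantified by LC/MS/MS after dosing. Derived parameters: AUC0–inf, clearance, elimination half-life and oral bioavailability (F).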

[5] = Elimination half life in rat at 5 mg/kg, po by LC/MS/MS analysis; assay type: ADME, organism-based; design: dose 5 mg/kg, route oral; conditions: in vivo, read-out: beta t1/2 (converted); procedure, shortened: as §1
[6] = target: Dual specificity mitogen-activated protein kinase kinase 1 (Homo sapiens) (UniProt Q02750); assay: Inhibition of human MEK1 at 10 uM relative to control
[7] = target: Phosphorylase b kinase gamma catalytic chain, liver/testis isoform (Homo sapiens) (UniProt P15735); assay: Inhibition of human PhKgamma2 at 10 uM relative to control
[8] = Clearance in rat at 3 mg/kg, iv by LC/MS/MS analysis; assay type: ADME, organism-based; design: dose 3 mg/kg, route intravenous; conditions: in vivo; procedure, shortened: as §1
[9] = target: 5'-AMP-activated protein kinase catalytic subunit alpha-1 (Homo sapiens) (UniProt Q13131); assay: Inhibition of human AMPKalpha1 at 10 uM relative to control
[10] = target: CDK2/Cyclin A2 (Homo sapiens) (UniProt P24941+P20248); assay: Inhibition of human CDK2/cyclinA at 10 uM relative to control; assay type: protein-complex assay
[11] = target: MAP kinase-activated protein kinase 2 (Homo sapiens) (UniProt P49137); assay: Inhibition of human MAPKAP-K2 at 10 uM relative to control
[12] = target: Ribosomal protein S6 kinase alpha-5 (Homo sapiens) (UniProt O75582); assay: Inhibition of human MSK1 at 10 uM relative to control
[13] = target: Cyclin-dependent kinase 5/CDK5 activator 1 (Homo sapiens) (UniProt Q00535+Q15078); assay: Inhibition of human CDK5/p25 at 10 uM relative to control; assay type: protein-complex assay
[14] = target: Glycogen synthase kinase-3 beta (Homo sapiens) (UniProt P49841); assay: Inhibition of human GSK3beta at 10 uM relative to control
[15] = Plasma concentration in ICR mouse at 30 mg/kg, iv measured at 0.25 hrs by LC/MS/MS analysis; assay type: ADME, organism-based; design: dose 30 mg/kg, route intravenous
Procedure, shortened: (§2)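 ICR mice, n = 3, given a single iv dose of 30 mg/kg. Plasma (ng/ml) and brain (ng/g) concentrations measured by LC/MS/MS at 0.25 and 0.75 h. Brain/plasma ratio taken from these paired values.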

[16] = target: Serine/threonine-protein kinase Chk1 (Homo sapiens) (UniProt O14757); assay: Inhibition of human CHK1 at 10 uM relative to control
[17] = target: Serine/threonine-protein kinase Sgk1 (Homo sapiens) (UniProt O00141); assay: Inhibition of human SGK at 10 uM relative to control
[18] = target: Mitogen-activated protein kinase 14 (Homo sapiens) (UniProt Q16539); assay: Inhibition of human SAPK2A at 10 uM relative to control
[19] = target: Ribosomal protein S6 kinase beta-1 (Homo sapiens) (UniProt P23443); assay: Inhibition of human p70S6K at 10 uM relative to control
[20] = Solubility of the compound in water; assay type: physicochemical
[21] = Drug uptake in ICR mouse brain at 30 mg/kg, iv measured at 0.25 hrs by LC/MS/MS analysis; assay type: ADME, organism-based; design: dose 30 mg/kg, route intravenous; conditions: read-out: Drug uptake; procedure, shortened: as §2
[22] = target: Protein kinase C alpha type (Homo sapiens) (UniProt P17252); assay: Inhibition of human PKCalpha at 10 uM relative to control
[23] = target: Ribosomal protein S6 kinase alpha-3 (Homo sapiens) (UniProt P51812); assay: Inhibition of human RSK2 at 10 uM relative to control
[24] = AUC (0 to infinity) in rat at 3 mg/kg, iv by LC/MS/MS analysis; assay type: ADME, organism-based; design: time infinity, dose 3 mg/kg, route intravenous; conditions: plasma
Procedure, shortened: (§3)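 Rat pharmacokinetics with n = 3 per group. Compound given iv at 3 mg/kg or po at 5 mg/kg. Concentrations were measured by LC/MS/MS after administration. AUC0–inf is the area under the concentration–time curve. Clearance, elimination half-life and bioavailability were derived in the same study.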

[25] = target: RAC-alpha serine/threonine-protein kinase (Homo sapiens) (UniProt P31749); assay: Inhibition of human PKBalpha at 10 uM relative to control
[26] = Drug uptake in ICR mouse brain at 30 mg/kg, iv measured at 0.75 hrs by LC/MS/MS analysis; assay type: ADME, organism-based; design: dose 30 mg/kg, route intravenous; conditions: read-out: Drug uptake; procedure, shortened: as §2
[27] = AUC (0 to infinity) in rat at 5 mg/kg, po by LC/MS/MS analysis; assay type: ADME, organism-based; design: time infinity, dose 5 mg/kg, route oral; conditions: plasma; procedure, shortened: as §3
[28] = target: Mitogen-activated protein kinase 8 (Homo sapiens) (UniProt P45983); assay: Inhibition of human JNK1alpha1 at 10 uM relative to control
[29] = Oral bioavailability in rat at 5 mg/kg by LC/MS/MS analysis; assay type: ADME, organism-based; conditions: in vivo; procedure, shortened: as §1
[30] = target: Mitogen-activated protein kinase 11 (Homo sapiens) (UniProt Q15759); assay: Inhibition of human SAPK2B at 10 uM relative to control
[31] = target: Mitogen-activated protein kinase 12 (Homo sapiens) (UniProt P53778); assay: Inhibition of human SAPK3 at 10 uM relative to control
[32] = Plasma concentration in ICR mouse at 30 mg/kg, iv measured at 0.75 hrs by LC/MS/MS analysis; assay type: ADME, organism-based; design: dose 30 mg/kg, route intravenous; procedure, shortened: as §2
[33] = target: 3-phosphoinositide-dependent protein kinase 1 (Homo sapiens) (UniProt O15530); assay: Inhibition of human PDK1 at 10 uM relative to control
[34] = target: Mitogen-activated protein kinase 1 (Homo sapiens) (UniProt P28482); assay: Inhibition of human MAPK1 at 10 uM relative to control
[35] = target: Rho-associated protein kinase 2 (Homo sapiens) (UniProt O75116); assay: Inhibition of human ROCK-2 at 10 uM relative to control
[36] = target: Mitogen-activated protein kinase 13 (Homo sapiens) (UniProt O15264); assay: Inhibition of human SAPK4 at 10 uM relative to control
[37] = target: MAP kinase-activated protein kinase 5 (Homo sapiens) (UniProt Q8IW41); assay: Inhibition of human PRAK at 10 uM relative to control
[38] = target: Tyrosine-protein kinase Lck (Homo sapiens) (UniProt P06239); assay: Inhibition of human LCK at 10 uM relative to control
[39] = target: Glycogen synthase kinase-3 alpha (Homo sapiens) (UniProt P49840); assay: Inhibition of human GSK3alpha at 10 uM relative to control
[40] = Ratio of drug level from brain to plasma in ICR mouse at 30 mg/kg, iv measured at 0.75 hrs; assay type: ADME, organism-based; design: dose 30 mg/kg, route intravenous; conditions: read-out: BPR; procedure, shortened: as §2
[41] = Ratio of drug level from brain to plasma in ICR mouse at 30 mg/kg, iv measured at 0.25 hrs; assay type: ADME, organism-based; design: dose 30 mg/kg, route intravenous; conditions: read-out: BPR; procedure, shortened: as §2

Chain of Rho-associated protein kinase 2 (Homo sapiens) (O75116 whole entry, looked up): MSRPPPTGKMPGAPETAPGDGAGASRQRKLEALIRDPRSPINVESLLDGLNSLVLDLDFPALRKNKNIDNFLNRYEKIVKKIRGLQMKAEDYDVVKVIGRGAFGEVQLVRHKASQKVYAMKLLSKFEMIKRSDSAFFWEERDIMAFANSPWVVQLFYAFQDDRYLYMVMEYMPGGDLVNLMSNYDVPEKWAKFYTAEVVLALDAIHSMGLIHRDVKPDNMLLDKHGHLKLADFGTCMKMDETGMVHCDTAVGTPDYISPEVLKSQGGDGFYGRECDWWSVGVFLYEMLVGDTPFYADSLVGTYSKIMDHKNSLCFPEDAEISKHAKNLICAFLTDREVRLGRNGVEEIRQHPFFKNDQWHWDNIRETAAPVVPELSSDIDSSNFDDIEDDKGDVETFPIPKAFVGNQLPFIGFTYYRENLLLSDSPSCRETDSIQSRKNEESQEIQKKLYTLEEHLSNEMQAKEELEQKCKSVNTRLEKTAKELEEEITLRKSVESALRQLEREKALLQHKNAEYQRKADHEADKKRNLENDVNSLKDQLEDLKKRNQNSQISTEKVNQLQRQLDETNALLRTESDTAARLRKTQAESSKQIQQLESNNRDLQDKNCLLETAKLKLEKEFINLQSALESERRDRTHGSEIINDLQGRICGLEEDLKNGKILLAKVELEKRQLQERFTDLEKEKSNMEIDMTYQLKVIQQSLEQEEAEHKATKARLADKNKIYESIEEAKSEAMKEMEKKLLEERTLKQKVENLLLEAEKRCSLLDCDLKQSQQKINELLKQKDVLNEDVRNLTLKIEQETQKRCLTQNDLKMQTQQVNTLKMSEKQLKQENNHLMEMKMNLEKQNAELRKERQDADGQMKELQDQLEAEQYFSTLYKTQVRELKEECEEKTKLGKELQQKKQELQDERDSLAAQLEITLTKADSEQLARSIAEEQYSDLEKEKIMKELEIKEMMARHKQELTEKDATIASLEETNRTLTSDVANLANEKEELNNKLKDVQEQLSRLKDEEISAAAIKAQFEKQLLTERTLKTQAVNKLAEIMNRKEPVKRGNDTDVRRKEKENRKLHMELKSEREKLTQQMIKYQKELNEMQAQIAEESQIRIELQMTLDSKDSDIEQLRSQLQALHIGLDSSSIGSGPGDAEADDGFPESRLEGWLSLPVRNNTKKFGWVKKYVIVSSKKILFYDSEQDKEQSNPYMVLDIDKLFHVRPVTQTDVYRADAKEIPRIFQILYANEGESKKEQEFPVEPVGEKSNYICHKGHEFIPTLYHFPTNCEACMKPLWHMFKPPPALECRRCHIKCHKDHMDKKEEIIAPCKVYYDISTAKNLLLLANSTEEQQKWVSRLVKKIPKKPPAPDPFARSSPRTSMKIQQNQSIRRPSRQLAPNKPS
Chain of Mitogen-activated protein kinase 12 (Homo sapiens) (P53778 whole entry): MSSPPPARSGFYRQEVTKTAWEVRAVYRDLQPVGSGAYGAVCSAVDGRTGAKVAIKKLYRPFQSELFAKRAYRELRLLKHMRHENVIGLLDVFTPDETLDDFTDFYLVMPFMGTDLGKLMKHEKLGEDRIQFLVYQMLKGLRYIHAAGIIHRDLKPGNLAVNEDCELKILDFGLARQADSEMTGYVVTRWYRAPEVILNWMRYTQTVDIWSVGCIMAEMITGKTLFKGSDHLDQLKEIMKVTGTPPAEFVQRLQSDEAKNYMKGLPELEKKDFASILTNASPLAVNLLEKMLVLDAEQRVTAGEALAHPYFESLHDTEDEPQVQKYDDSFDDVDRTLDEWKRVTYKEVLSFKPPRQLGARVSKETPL
Chain of Ribosomal protein S6 kinase alpha-3 (Homo sapiens) (P51812 whole entry): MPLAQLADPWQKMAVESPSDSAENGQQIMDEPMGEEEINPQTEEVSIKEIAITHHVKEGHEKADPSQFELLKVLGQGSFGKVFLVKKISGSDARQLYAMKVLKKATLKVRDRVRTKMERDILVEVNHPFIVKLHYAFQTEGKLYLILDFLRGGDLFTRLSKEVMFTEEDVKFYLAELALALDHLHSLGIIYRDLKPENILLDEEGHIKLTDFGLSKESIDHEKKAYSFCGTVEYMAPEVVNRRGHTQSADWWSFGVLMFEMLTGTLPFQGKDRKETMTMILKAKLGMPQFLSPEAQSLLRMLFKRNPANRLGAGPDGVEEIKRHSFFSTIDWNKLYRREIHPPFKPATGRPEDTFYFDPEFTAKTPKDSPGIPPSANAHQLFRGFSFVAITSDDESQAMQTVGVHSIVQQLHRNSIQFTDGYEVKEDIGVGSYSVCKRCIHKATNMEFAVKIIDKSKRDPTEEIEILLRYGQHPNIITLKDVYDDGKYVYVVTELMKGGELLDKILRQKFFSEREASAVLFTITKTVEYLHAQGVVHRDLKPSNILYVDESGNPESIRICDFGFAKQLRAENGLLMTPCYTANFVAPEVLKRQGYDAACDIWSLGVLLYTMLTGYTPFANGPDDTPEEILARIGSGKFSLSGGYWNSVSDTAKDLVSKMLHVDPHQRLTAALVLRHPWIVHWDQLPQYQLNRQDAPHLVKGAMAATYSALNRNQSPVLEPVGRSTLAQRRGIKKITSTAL
Chain of Phosphorylase b kinase gamma catalytic chain, liver/testis isoform (Homo sapiens) (P15735 whole entry, canonical isoform): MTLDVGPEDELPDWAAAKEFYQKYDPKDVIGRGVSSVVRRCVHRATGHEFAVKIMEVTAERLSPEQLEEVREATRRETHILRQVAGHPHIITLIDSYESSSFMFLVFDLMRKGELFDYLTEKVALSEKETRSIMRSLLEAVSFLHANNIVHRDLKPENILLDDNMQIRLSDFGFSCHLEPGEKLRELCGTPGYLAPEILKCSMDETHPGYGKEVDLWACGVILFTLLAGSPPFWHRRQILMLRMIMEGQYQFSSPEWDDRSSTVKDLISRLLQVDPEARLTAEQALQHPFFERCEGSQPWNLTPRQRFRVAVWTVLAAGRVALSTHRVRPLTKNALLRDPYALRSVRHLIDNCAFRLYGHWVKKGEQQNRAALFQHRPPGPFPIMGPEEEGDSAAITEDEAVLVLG
Chain of Glycogen synthase kinase-3 alpha (Homo sapiens) (P49840 2-483 limits assumed): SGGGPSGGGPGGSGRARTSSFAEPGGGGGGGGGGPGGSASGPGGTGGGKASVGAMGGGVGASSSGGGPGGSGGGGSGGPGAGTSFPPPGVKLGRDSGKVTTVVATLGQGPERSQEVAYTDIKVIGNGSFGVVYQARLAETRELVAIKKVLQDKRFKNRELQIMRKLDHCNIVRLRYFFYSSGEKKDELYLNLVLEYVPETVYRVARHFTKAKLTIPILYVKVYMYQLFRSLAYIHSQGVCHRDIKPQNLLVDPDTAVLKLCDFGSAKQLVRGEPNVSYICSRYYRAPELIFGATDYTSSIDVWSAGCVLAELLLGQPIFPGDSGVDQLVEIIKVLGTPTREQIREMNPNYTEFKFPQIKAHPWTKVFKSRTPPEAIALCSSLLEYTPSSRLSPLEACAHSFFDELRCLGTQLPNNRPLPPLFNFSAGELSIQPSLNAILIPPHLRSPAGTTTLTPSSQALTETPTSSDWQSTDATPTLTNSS
Chain of Cyclin-dependent kinase 5/CDK5 activator 1 (Homo sapiens) (Q00535 whole entry): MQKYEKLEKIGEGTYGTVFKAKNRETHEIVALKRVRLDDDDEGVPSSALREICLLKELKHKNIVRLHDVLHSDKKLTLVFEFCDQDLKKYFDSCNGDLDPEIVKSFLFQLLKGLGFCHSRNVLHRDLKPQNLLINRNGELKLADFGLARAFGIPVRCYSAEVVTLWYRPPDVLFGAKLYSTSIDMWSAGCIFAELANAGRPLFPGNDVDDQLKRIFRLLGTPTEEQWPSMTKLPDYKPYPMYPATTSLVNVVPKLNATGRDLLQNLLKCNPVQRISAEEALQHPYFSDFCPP
Chain of Cyclin-dependent kinase 5/CDK5 activator 1 (Homo sapiens) (Q15078 99-307 partner limits assumed): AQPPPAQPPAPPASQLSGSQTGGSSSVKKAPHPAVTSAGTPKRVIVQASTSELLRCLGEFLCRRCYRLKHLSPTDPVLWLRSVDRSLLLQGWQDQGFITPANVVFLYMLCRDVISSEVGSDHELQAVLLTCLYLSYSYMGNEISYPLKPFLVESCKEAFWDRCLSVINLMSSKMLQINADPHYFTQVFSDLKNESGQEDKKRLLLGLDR
Chain of MAP kinase-activated protein kinase 5 (Homo sapiens) (Q8IW41 whole entry): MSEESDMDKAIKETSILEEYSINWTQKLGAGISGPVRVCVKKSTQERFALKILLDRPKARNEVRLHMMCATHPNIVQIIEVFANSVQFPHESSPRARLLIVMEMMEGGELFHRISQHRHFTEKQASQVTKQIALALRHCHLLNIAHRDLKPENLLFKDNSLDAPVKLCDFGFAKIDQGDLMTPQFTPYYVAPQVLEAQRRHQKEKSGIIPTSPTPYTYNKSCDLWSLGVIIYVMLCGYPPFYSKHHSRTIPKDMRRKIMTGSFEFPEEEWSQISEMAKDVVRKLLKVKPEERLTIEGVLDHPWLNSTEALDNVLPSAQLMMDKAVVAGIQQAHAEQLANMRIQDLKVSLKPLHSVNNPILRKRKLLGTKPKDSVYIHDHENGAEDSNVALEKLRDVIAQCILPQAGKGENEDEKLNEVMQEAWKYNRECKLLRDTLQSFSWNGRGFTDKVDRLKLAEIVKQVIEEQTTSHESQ
Chain of MAP kinase-activated protein kinase 2 (Homo sapiens) (P49137 whole entry, looked up): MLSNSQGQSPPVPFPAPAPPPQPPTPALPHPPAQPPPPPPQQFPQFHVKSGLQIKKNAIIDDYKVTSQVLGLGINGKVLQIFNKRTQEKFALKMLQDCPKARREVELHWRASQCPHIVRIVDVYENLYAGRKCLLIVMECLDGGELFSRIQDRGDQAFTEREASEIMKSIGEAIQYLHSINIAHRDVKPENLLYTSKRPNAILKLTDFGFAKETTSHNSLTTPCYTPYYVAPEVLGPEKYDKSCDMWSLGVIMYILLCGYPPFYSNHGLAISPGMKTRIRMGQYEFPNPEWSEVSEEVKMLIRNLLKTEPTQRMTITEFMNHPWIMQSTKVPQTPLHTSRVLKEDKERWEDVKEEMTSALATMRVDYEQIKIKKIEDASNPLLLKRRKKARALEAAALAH

Compound: Cl.Nc1cc(CCCNc2cc(Cl)cn3c(=O)[nH]nc23)ccn1
- EC50 [1]: 2.36 µM
- IC50 [2]: 0.249 µM

Compound: Cl.O=c1[nH]nc2c(NCCCc3cccnc3)cc(Cl)cn12
- EC50 [1]: 1.68 µM
- IC50 [2]: 0.52 µM

Compound: Cc1cc(N(C)CCCc2ccccn2)c2n[nH]c(=O)n2c1.Cl
- IC50 [2]: 50 µM

Compound: Cc1cc(NCCCc2ccc(N)cc2)c2n[nH]c(=O)n2c1.Cl
- EC50 [1]: 18.4 µM
- IC50 [2]: 1.01 µM

Compound: Cl.O=c1[nH]nc2c(NCCCc3ccnc(Cl)c3)cc(Cl)cn12
- EC50 [1]: 2.63 µM
- IC50 [2]: 0.199 µM

Compound: COc1ccc(OCCn2nc3c(N)cccn3c2=O)cc1
- IC50 [2]: > 50 µM

Compound: Cc1cc(NCCCc2ccc(C)nc2)c2n[nH]c(=O)n2c1.Cl
- EC50 [1]: 1.25 µM
- IC50 [2]: 0.309 µM

Compound: Cl.O=c1[nH]nc2c(NCCCc3cccc(OCCN4CCOCC4)c3)cc(Cl)cn12
- EC50 [1]: 3.84 µM
- IC50 [2]: 0.247 µM

Compound: COc1cccc(CCCNc2cc(Cl)cn3c(=O)[nH]nc23)c1
- EC50 [1]: 2.71 µM
- IC50 [2]: 0.19 µM

Compound: Cc1cc(NCCCc2cccnc2)c2n[nH]c(=O)n2c1.Cl
- EC50 [1]: 5.44 µM
- IC50 [2]: 0.354 µM

Compound: COc1ccc(OCCNc2cc(C)cn3c(=O)[nH]nc23)cc1
- IC50 [2]: 7.01 µM

Compound: Cc1ccc(CCCNc2cc(Cl)cn3c(=O)[nH]nc23)cn1.Cl
- EC50 [1]: 2.74 µM
- IC50 [2]: 0.342 µM

Compound: COc1cc(CCCNc2cc(C)cn3c(=O)[nH]nc23)ccn1.Cl
- EC50 [1]: 9.11 µM
- IC50 [2]: 0.641 µM

Compound: Cc1cc(NCCCc2ccccn2)c2n[nH]c(=O)n2c1.Cl
- EC50 [1]: 21.1 µM
- IC50 [2]: 1.2 µM

Compound: Cc1cc(NCCCc2ccncc2)c2n[nH]c(=O)n2c1.Cl
- EC50 [1]: 6.23 µM
- IC50 [2]: 0.607 µM

Compound: Cc1cc(CCCNc2cc(Cl)cn3c(=O)[nH]nc23)ccn1.Cl
- EC50 [1]: 7.03 µM
- IC50 [2]: 0.818 µM

Compound: Cl.O=c1[nH]nc2c(NCCCc3ccncc3)cc(Cl)cn12
- inhibition [3]: 5%
- inhibition (Homo sapiens): 0%
- half-life [4]: 24 min
- half-life [5]: 72 min
- inhibition [6]: 9%
- inhibition [7]: 25%
- clearance [8]: 20 mL/min/kg
- inhibition [9]: -1%
- inhibition [10]: 54%
- inhibition [11]: 19%
- inhibition [12]: 9%
- EC50 [1]: 1.78 µM
- inhibition [13]: 53%
- inhibition [14]: 90%
- concentration at 0.25 h [15]: 634 ng/mL
- inhibition [16]: 21%
- inhibition [17]: 22%
- inhibition [18]: -1%
- inhibition [19]: 14%
- solubility [20]: > 10000 µg/mL
- concentration at 0.25 h [21]: 214 ng/g
- inhibition [22]: 18%
- inhibition [23]: 34%
- AUC(0-inf) [24]: 2490 ng·h/mL
- inhibition [25]: 12%
- concentration at 0.75 h [26]: 107 ng/g
- AUC(0-inf) [27]: 3460 ng·h/mL
- inhibition [28]: 9%
- bioavailability [29]: 83%
- inhibition [30]: 1%
- inhibition [31]: 5%
- IC50 [2]: 0.111 µM
- concentration at 0.75 h [32]: 1050 ng/mL
- inhibition [33]: 10%
- inhibition [34]: 15%
- inhibition [35]: 27%
- inhibition [36]: 2%
- inhibition [37]: 14%
- inhibition [38]: 19%
- inhibition [39]: 99%
- Kp at 0.75 h [40]: 0.1
- Kp at 0.25 h [41]: 0.34

Compound: Cc1cc(NCCCn2ccnc2)c2n[nH]c(=O)n2c1.Cl
- EC50 [1]: 13.3 µM
- IC50 [2]: 1.36 µM

Compound: COc1ccc(OCCNc2cccn3c(=O)[nH]nc23)cc1
- IC50 [2]: 13 µM

Compound: Nc1cccn2c(=O)[nH]nc12
- IC50 [2]: > 50 µM

Compound: COc1ccc(CCC(=O)Nc2cccn3c(=O)[nH]nc23)cc1
- IC50 [2]: > 50 µM

Compound: Cc1cc(NCCCN2CCNCC2)c2n[nH]c(=O)n2c1.Cl
- IC50 [2]: > 50 µM

Compound: Cc1cc(NCCCc2ccnc(Cl)c2)c2n[nH]c(=O)n2c1.Cl
- EC50 [1]: 12.1 µM
- IC50 [2]: 0.774 µM
